# Tn7 DDE FP = inhibitors of Tn7 peptide binding to fibrin DD(E), primary screen, biochemical, fluorescence polarization, human fibrin, Tn7 probe; Fibrinogen beta chain (Homo sapiens), P02675; FP displacement of FITC-Tn7 peptide from fibrin DD(E); 0% = median of compound wells per plate; inhibition, % at 8.3 µM; 370,000 compounds, 0.13% hits;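 active = inhibition above the mean of compounds falling within the control limits plus 3 SD of them, cut at about 14% in these data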;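 also: 0% = plate median of compound wells and 100% = 10 µM Aha-Tn7 peptide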
#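 System: human fibrin DD(E); quantity: Fibrin-DD(E) at 2 µM final; also added: fluorescent Tn7 probe at 0.1 µM; compound dosing: single nominal test concentration of 8.3 µM per compound; schedule: 10 min preincubation, 3 h with tracer, room temperature; detection: fluorescence polarization of the labelled Tn7 tracer; repeats: one replicate per compound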
# GRK2 aptamer HTS = compounds blocking aptamer binding on GRK2 – biochemical, human GRK2, bead flow cytometry, HTS, primary screen; Beta-adrenergic receptor kinase 1 (Homo sapiens), P25098; FAM-aptamer displacement from GRK2; inhibition of aptamer binding, % at 10 µM; 330,000 compounds, 0.59% hits;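 active = inhibition of aptamer binding above 40%, roughly 3 SD of noise, on plates passing a quality check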;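 also: median bead fluorescence of bound FAM aptamer so fluorescent compounds give negative values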
# Target sequence (P25098 whole entry, looked up): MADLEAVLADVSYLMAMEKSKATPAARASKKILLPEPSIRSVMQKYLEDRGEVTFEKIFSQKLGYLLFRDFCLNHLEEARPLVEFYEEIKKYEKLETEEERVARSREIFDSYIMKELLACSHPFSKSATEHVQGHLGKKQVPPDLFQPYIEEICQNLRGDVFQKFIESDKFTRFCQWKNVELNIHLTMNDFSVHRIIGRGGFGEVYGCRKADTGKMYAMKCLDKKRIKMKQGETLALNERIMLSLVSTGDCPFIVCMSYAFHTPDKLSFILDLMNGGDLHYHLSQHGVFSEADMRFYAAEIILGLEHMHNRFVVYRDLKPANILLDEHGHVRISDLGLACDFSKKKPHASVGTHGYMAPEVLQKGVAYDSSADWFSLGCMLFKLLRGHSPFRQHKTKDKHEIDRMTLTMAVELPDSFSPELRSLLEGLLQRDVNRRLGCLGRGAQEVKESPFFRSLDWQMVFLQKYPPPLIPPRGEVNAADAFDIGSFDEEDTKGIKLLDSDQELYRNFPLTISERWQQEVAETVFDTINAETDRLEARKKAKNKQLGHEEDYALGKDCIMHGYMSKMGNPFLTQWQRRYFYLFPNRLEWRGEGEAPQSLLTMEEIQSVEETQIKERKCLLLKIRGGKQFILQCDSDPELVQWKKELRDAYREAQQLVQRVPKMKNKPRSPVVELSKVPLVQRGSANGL
# ARNT TACC3 PPI = disruptors of ARNT/TACC3 protein interaction, primary screen, biochemical, AlphaScreen, single concentration; Transforming acidic coiled-coil-containing protein 3 (Homo sapiens), Q9Y6A5; AlphaScreen His-ARNT PAS-B/GST-TACC3 binding, luminescence; TACC3 fragment carries E629A point mutation; inhibition, % at 9.99 µM; 390,000 compounds, 0.66% hits;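 active = mean inhibition of replicates at least 50% and at least half of replicates each reaching 50%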;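 also: 0% = complete ARNT plus TACC3 wells and 100% = ARNT alone without TACC3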
# DDE Tn6 FP inh = inhibitors of Tn6 peptide binding to fibrin DD(E), primary screen, biochemical, fluorescence polarization, human fibrin, Tn6 probe; Fibrinogen beta chain (Homo sapiens), P02675; inhibition, % at 8.3 µM; Fibrin DD(E) TRITC-Tn6 fluorescence polarization displacement; 370,000 compounds, 0.21% hits;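 active = inhibition above a per-campaign cutoff: mean of compounds within control limits plus 3 SD, cut at about 15% in these data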;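 also: 0% = median of all compound wells on the plate and 100% = blocking peptide control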
# CAL PDZ FP-1 = untagged CAL PDZ binding inhibitors, primary screen, biochemical, fluorescence polarization, HTS | Golgi-associated PDZ and coiled-coil motif-containing protein (Homo sapiens), Q9HD26 | purified CAL PDZ, TMR-peptide fluorescence polarization, 1 h | inhibition, % at 24.9 µM | 300,000 compounds, 0.92% hits;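 active = mean inhibition of at least 30% with at least half of replicates also reaching 30%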;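 also: 0% = DMSO neutral control and 100% = excess unlabeled competitor peptide PRC23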
# CAL PDZ FP-2 = CAL PDZ peptide-binding inhibitors, primary screen, biochemical, fluorescence polarization, Cer-tagged CAL PDZ, HTS. inhibition, % at 20 µM. AID 504414, 2011. purified CAL PDZ, TMR-peptide fluorescence polarization, 1 h. Golgi-associated PDZ and coiled-coil motif-containing protein (Homo sapiens), Q9HD26. 330,000 compounds, 0.02% hits;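 active = highest replicate inhibition of at least 40%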;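 also: plate controls were DMSO neutral control wells for no effect and unlabeled competitor peptide control wells for full effect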
#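 Material: tagged CAL PDZ domain; buffer or medium: 25 mM sodium phosphate pH 7.4, 150 mM NaCl, TCEP, IgG, Thesit; compound dosing: single point, 20 µM; schedule: 1 h incubation at room temperature before polarization reading; measured by: FP readout, S and P plane fluorescence; read-out basis: percent inhibition from loss of millipolarization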
# * hit, by the source's call; · = no result shown; + = active, no number. Compounds with a hit are over-represented: about 1.8% of the library has one in this group of screens.
SMILES,Tn7 DDE FP,GRK2 aptamer HTS,ARNT TACC3 PPI,DDE Tn6 FP inh,CAL PDZ FP-1,CAL PDZ FP-2
O=C(CSCc1ccc(Cl)cc1)Nc1ccc(O)cc1C(=O)O,-4.6,0.0,46.5*,-11.1,3.5,-0.4
Cc1ccc(NC(=S)NNC(=O)c2cnccn2)cc1,-0.6,·,·,3.1,·,·
O=C(O)COc1ccccc1/C=C1\SC(=S)N(/N=C/c2ccccc2O)C1=O,0.0,1.0,70.1*,1.1,-2.2,-2.1
O=C(NCc1ccccn1)c1ccc(-c2ccccc2)cc1,2.2,3.0,17.0,3.2,-1.9,-0.9
CN(Cc1cnccn1)Cc1nc(Cc2ccccc2F)no1,1.4,0.0,-5.2,-3.6,56.4*,-0.2
Cc1cccc(S(=O)(=O)N2CCCCN3[C@@H](CO)[C@H](c4ccc(C#CC(C)C)cc4)[C@@H]3C2)c1,·,·,-4.5,·,·,·
CC(C)C(C(=O)Nc1ncn[nH]1)N1C(=O)c2ccccc2C1=O (stereo not given),-5.0,0.0,35.5*,-10.6,1.4,0.2
CC(C)NC(=O)N(C)C[C@H]1Oc2c(NC(=O)c3nc4ccccc4s3)cccc2C(=O)N([C@@H](C)CO)C[C@H]1C,·,·,-4.3,·,·,·
CCNC(=O)C[C@H]1CC[C@H]2[C@@H](COC[C@H](O)CN2C(=O)C2CCCC2)O1,·,·,5.3,·,·,·
O=c1nc2ccccc2c(NS(=O)(=O)c2ccccc2)n1-c1ccccc1,-6.0,1.0,-6.3,-1.8,35.6*,-2.6
c1ccc2nc(-c3ccc4c(c3)OCO4)ccc2c1,6.4,2.0,11.0,1.1,5.2,-1.2
CC1(C)C(/C=C/C=C/C=C/C=C2\N(CCCCS(=O)(=O)O)c3ccc4ccccc4c3C2(C)C)=[N+](CCCCS(=O)(=O)[O-])c2ccc3ccccc3c21,·,4.0,65.5*,·,-8.8,2.5
CC(=O)c1cccc(NS(=O)(=O)c2ccc(NC(=O)N3CCCCC3)cc2)c1,2.5,0.0,-1.0,4.1,120.7*,-0.6
O=C(CSc1ccc(-c2ccccn2)nn1)c1ccc([N+](=O)[O-])cc1,0.1,2.0,51.6*,-4.7,-2.8,-2.8
CC(=O)Nc1ccc(-c2cc(NC(C)=O)n(-c3ccccc3)n2)cc1,7.8,0.0,-1.2,1.1,75.4*,-1.9
Nn1c(-c2ccccn2)nnc1-c1ccccn1,-1.9,1.0,79.5*,3.8,1.3,-3.0
CCCN1C[C@H](C)[C@H](OC)CN(C)C(=O)c2ccc(NC(=O)c3cnccn3)cc2OC[C@H]1C,·,·,-12.5,·,·,·
COc1ccc(CCNS(=O)(=O)c2ccc(-n3cnnn3)cc2)cc1OC,2.6,1.0,-3.1,-2.2,+,-0.9
O=C(COc1ccc(Br)cc1)OCC(=O)N1CCOCC1,2.5,3.0,-26.5,3.0,·,-0.4
O=[N+]([O-])c1ccc(NC(c2ccccc2)c2ccc3cccnc3c2O)cc1 (stereo not given),3.4,·,-8.6,7.7,91.3*,1.9
Cc1c(C(=O)N/N=C/c2cccnc2)sc(N)c1C#N,-7.0,4.0,8.6,-5.8,-1.8,-0.1
CCS(=O)(=O)Nc1ccc2c(c1)C(=O)N(C)C[C@@H](OC)[C@@H](C)CN(CCC(F)(F)F)[C@H](C)CO2,·,·,-1.4,·,·,·
Cc1ccc(C(=O)NCCc2ccc(S(=O)(=O)N3CCCC3)cc2)cc1,1.1,1.0,-4.2,-3.9,43.9*,-0.3
CCc1cc2c(nc1CC)CCCN2S(=O)(=O)c1ccc(C#N)cc1,-3.7,·,·,1.2,·,·
COc1cccc(CCNS(=O)(=O)c2c(C)n[nH]c2C)c1,3.4,·,·,-0.1,·,·
NC(=O)NCC#Cc1ccc2c(c1)[C@]1(C(=O)N2)[C@H](C(=O)O)[C@H]2C(=O)O[C@H](c3ccccc3)[C@H](c3ccccc3)N2[C@@H]1c1ccc(O)cc1,·,·,-10.9,·,·,·
COc1ccc(C2N(c3cc(C)on3)C(=O)C3CCCN32)cc1OC (stereo not given),-3.8,1.0,1.2,-4.4,50.8*,-0.2
c1ccc(CNc2nc(-c3ccccn3)nc3ccccc23)cc1,9.1,0.0,70.2*,-15.7,-4.1,-3.1
